Htt clearance: clearance of mutant huntingtin inclusions, primary screen, imaging, HeLa Exon1htt(103Q)mCFP, confocal imaging; aggregate imaging; zero = plate's median compound well; inhibition, % at 1.5 µM; 47,000 compounds, 0.42% hits; AID 853, 2007;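 active means inhibition of aggregate fluorescence above about 70%, also judged a hit by eye on the cell image, limit read from the data, passing the limit was not always enough; inconclusive means no rule stated for this call; inactive means not judged a hit on image review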;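 further: cells exposed to compound for three days before fixation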
HEK293 NFkB inh: inhibitors of PMA/ionomycin-induced NF-kB reporter, primary screen, antigen receptor NF-kB inhibitor project, cell-based, HEK-293 luciferase reporter, luminescence; HEK-293 NF-kB luciferase reporter; inhibition, % at 3 µM; 62,000 compounds, 0.21% hits;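 active means inhibition above the mean of all tested compounds plus 3 SD, cut at about 40% in these data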;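 further: 0% = stimulated DMSO wells and 100% = 10 µM reference inhibitor 5653914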
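System – HEK-293 cells with stable firefly luciferase reporter driven by four HIV NF-kB elements · Doses – one dose, 3 µM · Schedule – 1 h compound pre-incubation, 16 h PMA/ionomycin at 37 °C · Technique – luminescence from luciferase substrate reagent · Measure – percent inhibition normalized per plate to DMSO and reference-inhibitor controls · Replicates – tested once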
M1 ag: M1 muscarinic receptor agonists, primary screen, CHO-M1 cells, Fluo-4 calcium, agonist mode | 64,000 compounds, 3% hits | B-score at 10 µM | Muscarinic acetylcholine receptor M1 | Fluo-4 calcium fluorescence; active compounds read high;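 active means fluorescence rise, raw or as B-score row- and column-corrected plate score, outside the 99.7% band of its plate's samples, either direction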
Jurkat tox 60K: cytotoxicity toward Jurkat T cells, primary screen, cytotoxicity control, cell-based, Jurkat E6.1, 60K MLSMR library. Jurkat E6.1 viability, ATP luminescence, 48 h. AID 463, 2006. 56,000 compounds, 1.2% hits. inhibition, % at 4 µM;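 active means inhibition above the mean inhibition of all tested compounds plus 3 SD, cut at about 28% in these data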
M1 antagonist: antagonists of rat M1 muscarinic receptor; Muscarinic acetylcholine receptor M1 (Rattus norvegicus), P08482; CHO-M1 cells, Fluo-4 calcium, ACh EC80 antagonist mode; active compounds read low; B-score at 10 µM; 64,000 compounds, 3.4% hits; AID 628, 2007;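 active means calcium fluorescence response, raw or row-and-column corrected B-score, differing from the plate sample mean either way at a set confidence level, mostly lower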
D1 mod: D1 CRE-luciferase signal change, two-sided – cell-based, HEK293 D1, dopamine EC30, D1 allosteric modulator project, primary screen | D(1A) dopamine receptor (Homo sapiens), P21728 | 58,000 compounds, 5.9% hits | dopamine EC30 potentiation; actives deviate in either direction | B-score at 10 µM | AID 641, 2007;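 active means luminescence count or its row- and column-corrected plate score outside the 99.7% band of the plate's sample wells, on either side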
Target sequence (P21728 whole entry, looked up): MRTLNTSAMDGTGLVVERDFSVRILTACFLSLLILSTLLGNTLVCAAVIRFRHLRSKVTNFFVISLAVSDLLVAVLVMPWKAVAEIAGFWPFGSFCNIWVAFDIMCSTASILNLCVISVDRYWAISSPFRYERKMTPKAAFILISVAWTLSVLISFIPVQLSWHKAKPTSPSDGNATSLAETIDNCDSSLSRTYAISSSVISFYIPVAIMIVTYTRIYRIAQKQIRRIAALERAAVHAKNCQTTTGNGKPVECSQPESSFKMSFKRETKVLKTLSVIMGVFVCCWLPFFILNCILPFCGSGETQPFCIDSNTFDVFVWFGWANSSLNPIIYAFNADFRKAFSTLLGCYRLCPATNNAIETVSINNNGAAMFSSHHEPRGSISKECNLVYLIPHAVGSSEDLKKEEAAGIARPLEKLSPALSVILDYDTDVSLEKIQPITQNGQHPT
M1 ag confirm: rat M1 muscarinic receptor agonists, confirmation, CHO-M1 cells, Fluo-4 calcium, duplicate retest; shares compounds with M1 ag; Fluo-4 calcium fluorescence, agonist mode; actives lie on both sides; fluorescence change (max-min) at 10 µM; 1,700 compounds, 19% hits;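 active means fluorescence change differs from the solvent-only DMSO control mean at a set confidence level in both duplicate runs; inconclusive means differs from solvent-only control mean in just one of two runs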;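 further: an EC20 dose of acetylcholine follows compound addition during the same imaging run; raw fluorescence intensity difference in instrument units with no normalization to controls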
M4 agonist ctr: agonist activity at rat M4 receptor, confirmation, counter-screen for M1 allosteric modulator project, cell-based, agonist mode; shares compounds with M1 ag; fluorescence change (max-min) at 10 µM; CHO M4/Gqi5 cells, Fluo-4 calcium fluorescence; actives lie on both sides; AID 1741, 2009; 1,700 compounds, 9% hits;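 active means fluorescence change differing from the plate's solvent-only control wells at 99.7% confidence in both duplicates, whether higher or lower; inconclusive means differs from solvent controls in only one of two duplicates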
Active calls of the source: *; u = inconclusive; x = no result given. In the library only some 9.5% were active in any assay of this set; here they are far more common.

SMILES | Htt clearance | HEK293 NFkB inh | M1 ag | Jurkat tox 60K | M1 antagonist | D1 mod | M1 ag confirm | M4 agonist ctr
Cn1c(C(=O)NC2CC2)cc2c(=O)n(C)c3ccccc3c21 | 27.4 | 9.1 | 1.72 | -1.4 | -0.759 | 0.25 | x | x
COC(=O)c1c(NC(=O)CN2CCN(c3ccccc3OC)CC2)c2c(C)cccc2n1C | x | 1.2 | 3.03 | -5.4 | -0.0933 | -0.598 | x | x
O=c1oc2ccccc2c(Nc2ccccc2)c1[N+](=O)[O-] | -27.1 | x | x | x | x | x | x | x
N#CC1=C(N)C(C#N)(C#N)[C@H](c2ccoc2)[C@H]2CN(Cc3ccccc3)CC=C12 | -12.1 | 16.2 | 25.6* | 13.4 | -0.281 | 1.07 | x | x
COc1ccc(CCNC(=O)c2cc(-c3ccc(C)cc3O)n[nH]2)cc1OC | -134.6 | x | x | x | x | x | x | x
CCCc1nnc(SCC(=O)N2C(C)CCCC2C)n1CC1CCCO1 (centres undefined) | 61.1 | x | x | x | x | x | x | x
CC(OC(=O)c1ccc2ccccc2n1)C(=O)Nc1ccc(N2CCOCC2)cc1 (centres undefined) | -14.2 | 1.9 | -0.542 | -13.9 | 1.15 | -0.0479 | x | x
CCC(CC)C(=O)Nc1ccc(Cl)c(Cl)c1 | -12.8 | x | x | x | x | x | x | x
CCOC(=O)CC(=O)CSc1nc2c(cc1C#N)CCCCC2 | x | x | -0.347 | x | -0.957 | -0.843 | x | x
O=C(CCn1nc(-c2ccccc2)ccc1=O)N1CCN(c2ccccn2)CC1 | x | 9.5 | 3.92* | -1.3 | 0.0129 | -0.164 | -2.22 | -22.9
CCOC(=O)N1CCN(C(=O)C(C)N(c2ccc(Oc3ccccc3)cc2)S(C)(=O)=O)CC1 (centres undefined) | x | 22.6 | 3.58* | -3.4 | -1.35 | -0.151 | -4.83 | -65.5
CCCCN1CCc2c([nH]c3ccc(C)cc23)C1=O | x | -31.5 | 3.52* | -5.5 | -0.0758 | -1.96 | -11.7 | u
CCCCSc1nnc(CCCCCNC(=O)OC(C)(C)C)o1 | x | 11.5 | -1.29 | 10.0 | -0.298 | -0.747 | x | x
CN(C)c1nc2n(c(=O)n1)C(C#N)CS2 (centres undefined) | x | x | -0.059 | x | 2.96* | 0.588 | x | x
COc1ccc(C2=NO[C@@H]3C(=O)N(C4CCCCC4)C(=O)[C@H]23)cc1OC | -2.8 | 2.7 | 18.4* | -3.9 | 0.041 | 0.0195 | -10.1 | -28.4
CCn1c(N2CCC(Cc3ccccc3)CC2)nc2c1c(=O)[nH]c(=O)n2C | 26.3 | 3.6 | 5.39* | 12.3 | -0.903 | 0.0772 | u | -83.9
O=C(CN1CCC(n2nnc3cc(F)ccc32)CC1)NCCc1nc2ccccc2[nH]1 | -49.7 | 14.7 | 0.217 | 7.3 | -0.392 | -1.27 | x | x
CCOC(=O)C1CCCN(c2nc3ccccc3nc2C(C#N)C(=O)OC(C)C)C1 (centres undefined) | x | x | 2.16 | x | -0.124 | 0.646 | x | x
COc1ccc(S(=O)(=O)NCc2ccccn2)cc1Cl | -131.3 | -1.7 | -0.966 | 3.9 | -0.252 | -0.289 | x | x
COc1ccc(-c2nnc3sc(-c4ccco4)nn23)cc1OC | x | 11.0 | 4.25* | 1.4 | -0.289 | 1.38 | -16.5 | -43.7
C=CCn1c(=O)c2ccccc2n2c(SCc3nc(N)nc(Nc4ccccc4C)n3)nnc12 | x | 14.8 | 3.99* | 1.5 | -0.961 | -0.594 | u | -48.7
O=C(CN(CC1CCCO1)C(=O)CCC(=O)Nc1nccs1)NCc1ccccc1 (centres undefined) | 1.0 | x | x | x | x | x | x | x
COc1ccc(OC)c(/C=c2\sc3nc(-c4cccs4)nn3c2=O)c1 | x | 3.9 | 13.4* | 2.8 | 0.00654 | -0.0738 | 478* | 556*
C=CCOc1c(Br)cc(CNn2nnnc2N)cc1OCC | x | 1.8 | x | 0.8 | x | -0.285 | x | x
CCCc1nc2oc(C(=O)OCC)c(N)c2c2c1COC(C)(C)C2 | x | 14.7 | -0.466 | -0.7 | -0.222 | 3.89 | x | x
SMILES | Htt clearance | HEK293 NFkB inh | M1 ag | Jurkat tox 60K | M1 antagonist | D1 mod | M1 ag confirm | M4 agonist ctr
CCn1c(CSc2nc(C)cc(C)n2)nnc1SCC(=O)N1CCCc2ccccc21 | x | 4.5 | 0.743 | -3.2 | -0.472 | -0.0201 | x | x
O=C(C1CC1(c1ccccc1)c1ccccc1)N1CCOCC1 (centres undefined) | x | x | -2.75* | x | -0.0299 | 0.16 | -16.3 | -43.8
Cc1cc(N2CCN(c3ccccc3)CC2)n2nnnc2n1 | x | 2.5 | -0.962 | -9.3 | -0.378 | -0.619 | x | x
Cn1c(=O)c2c(nc(Br)n2Cc2ccc3ccccc3c2)n(C)c1=O | 48.7 | x | -1.36 | x | 0.0229 | x | x | x
O=C(Nc1cccc(-c2nc3ccccc3[nH]2)c1)c1cccc(NC(=O)c2ccco2)c1 | x | -26.0 | 5.09* | 0.7 | -0.977 | -0.732 | -4.8 | -21.3
COc1ccccc1OCC(=O)c1[nH]c(C)c(C(C)=O)c1C | 27.4 | 26.0 | 8.63* | 26.2 | -1.42 | -0.123 | 4.47 | -6.84
O=C(OCCNC(=O)c1ccc2ccccc2n1)c1cccnc1 | x | x | 3.22* | x | 0.1 | x | u | -48.1
CCCCCC(=O)Nc1cccc(-c2nc3ncccc3o2)c1 | -15.7 | -6.1 | 3.98* | -2.7 | -1.21 | -0.197 | -2.99 | -8.69
COC(=O)c1cccc(Oc2nc(N3CCOCC3)nc(N3CCOCC3)n2)c1 | x | 3.2 | 1.39 | -5.5 | 1.48 | 0.373 | x | x
Clc1ccc(C(c2nnnn2C2CCCCC2)N(Cc2cccnc2)Cc2ccco2)cc1 (centres undefined) | x | 0.6 | x | 4.9 | x | x | x | x
O=C(Nc1ccc(SC(F)F)cc1)c1ccc2nccnc2c1 | 21.4 | -2.9 | 3.84* | 32.3* | -0.934* | -0.813 | -16.7 | -2.31
C=CCn1c(SCC(=O)OCc2ccccc2)nc2c1c(=O)n(C)c(=O)n2C | 63.3 | 18.6 | x | 2.6 | x | -0.545 | x | x
CCN1C(=O)c2cccc3c(NC(=O)c4ccc5c(c4)OCCO5)ccc1c23 | x | -8.9 | 8.95* | -8.6 | 0.0359 | 0.89 | 2.75 | 134*
CN1C=CC2=C(C#N)C(N)C(C#N)(C#N)C(c3ccccc3)C2C1 (centres undefined) | -68.6 | 9.5 | 34.3* | x | -0.336 | -4.4 | 187* | 179*
Cn1cccc1-c1nc2ccc(NC(=O)c3cccs3)cc2[nH]1 | -62.4 | 11.4 | 8.45* | 7.5 | -0.637 | -0.785 | u | -47.6

High-throughput results (PubChem BioAssay)
